Data set [1] can be described thus: Haemolytic activity in human erythrocytes at 0.1 to 10 ug/ml relative to control. The format is ADME, cell-based, Erythrocyte. To be noted: read-out: Activity. The procedure, abridged:
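Human erythrocytes washed in 150 mM NaCl, resuspended in PBS pH 7.4 (2% blood); compound at final 0.1, 1 and 10 μg/mL (0.5% DMSO) for 45 min at 37 °C, n = 6; spun at 500g, 4 °C; supernatant absorbance read at 540 nm; 1% Triton X-100 as positive and PBS as negative control; % lysis calculated.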

For another data set, the system named is Escherichia coli. Description: Antibacterial activity against Escherichia coli ATCC 25922 after 20 hrs by CLSI based-broth microdilution method. The format is functional. To be noted: ATCC 25922, 20 h. A general note: Broth dilution looks for growth in wells or tubes with falling amounts of substance.
The test system of data set [2] is Staphylococcus epidermidis. Nature of the data set: Antibacterial activity against Staphylococcus epidermidis ATCC 12228 after 20 hrs by CLSI based-broth microdilution method. The format is functional. To be noted: ATCC 12228, 20 h.
For the next data set, the system named is Streptococcus pyogenes. Description: Antibacterial activity against Streptococcus pyogenes ATCC 19615 after 20 hrs by CLSI based-broth microdilution method. The format is functional. The following applies: ATCC 19615, 20 h.
Data set [3] can be described thus: Inhibition of Escherichia coli RNAP/sigma-70 protein-protein interaction assessed as reduction in RNA synthesis preincubated for 10 mins followed by sigma-70/DNA template/AGU/ApU/alpha [32P]GTP addition and measured after 10 mins by phosphorimaging analysis.
The next data set deals with Enterococcus faecalis. Description: Antibacterial activity against Enterococcus faecalis ATCC 19433 after 20 hrs by CLSI based-broth microdilution method. It is filed as functional. The following applies: ATCC 19433, 20 h.
The nature of data set [4]: Apparent permeability across apical to basolateral membrane in human Caco2 cells at 10 ug/ml by LC-MS/MS analysis. To be noted: Caco-2. The format is ADME, cell-based. The procedure, abridged:
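Caco-2 monolayers grown 21–28 days on Transwell polycarbonate membranes, TEER ≥165 Ω cm2; preincubated 20 min at 37 °C in transport buffer; apical-to-basolateral transport only, pH 7.4 on both sides; receiver sampled over time under sink conditions; concentrations measured by LC–MS/MS.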
On the technique in general: Caco-2 cells form a polarised layer with tight junctions and transporters.

In another data set the test system is Pseudomonas aeruginosa. Nature of the data set: Antibacterial activity against Pseudomonas aeruginosa ATCC 27853 after 20 hrs by CLSI based-broth microdilution method. It is filed as functional. To be noted: ATCC 27853, 20 h.
In data set [5] the test system is Staphylococcus aureus. Nature of the data set: Effect on total RNA level in Staphylococcus aureus ATCC 29213 at 1/4 to 1/8 times MIC by fluorimetric method. The format is functional.
The next data set deals with Acinetobacter baumannii. Description: Antibacterial activity against Acinetobacter baumannii ATCC 19606 after 20 hrs by CLSI based-broth microdilution method. It is filed as functional. To be noted: ATCC 19606 = CIP 70.34 = JCM 6841, 20 h.
The test system of a further data set is HepG2. Nature of the data set: Cytotoxicity against human HepG2 cells after 48 to 72 hrs by MTT assay. The format is cell-based. (In general: Tetrazolium dyes change colour on reduction, which living cells bring about.)
A short description of data set [6]: Therapeutic index, ratio of CC50 for human HepG2 cells to MIC for Streptococcus pneumoniae ATCC 49619. The format is toxicity. The following applies: read-out: TI.
In another data set the test system is Streptococcus pneumoniae. Nature of the data set: Antibacterial activity against Streptococcus pneumoniae ATCC 49619 after 16 to 20 hrs by CLSI based-broth microdilution method. It is filed as functional.
Data set [7] has as its system Staphylococcus aureus. Nature of the data set: Antibacterial activity against Staphylococcus aureus ATCC 29213 after 20 hrs by CLSI based-broth microdilution method. The following applies: ATCC 29213, 20 h. The format is functional.
Data set [8] concerns Staphylococcus saprophyticus. Nature of the data set: Antibacterial activity against Staphylococcus saprophyticus ATCC 15305 after 20 hrs by CLSI based-broth microdilution method. It is filed as functional. The following applies: subsp. saprophyticus ATCC 15305, 20 h.
Another data set deals with A549. Description: Cytotoxicity against human A549 cells after 48 to 72 hrs by MTT assay. It is filed as cell-based.
In a further data set the test system is Enterobacter cloacae. Nature of the data set: Antibacterial activity against Enterobacter cloacae ATCC 13047 after 20 hrs by CLSI based-broth microdilution method. The format is functional. To be noted: subsp. cloacae ATCC 13047, 20 h.
Another data set concerns Klebsiella pneumoniae. Description: Antibacterial activity against Klebsiella pneumoniae ATCC 700603 after 20 hrs by CLSI based-broth microdilution method. To be noted: ATCC 700603, 20 h. It is filed as functional.
In a further data set the test system is Streptococcus agalactiae. Nature of the data set: Antibacterial activity against Streptococcus agalactiae ATCC 12386 after 20 hrs by CLSI based-broth microdilution method. It is filed as functional. The following applies: ATCC 12386, 20 h.
In data set [9] the test system is Staphylococcus aureus. Description: Antibacterial activity against Staphylococcus aureus ATCC 25923 after 20 hrs by CLSI based-broth microdilution method. The format is functional. The following applies: ATCC 25923, 20 h.
Data set [10] is described as follows: Therapeutic index, ratio of CC50 for human A549 cells to MIC for Streptococcus pneumoniae ATCC 49619. It is filed as toxicity. The following applies: read-out: TI.
Data set [11] in a line: Inhibition of N-terminal SmBiT-fused Bacillus subtilis RNAP subunit beta' CH region expressed in Escherichia coli BL21(DE3)pLysS interaction with C- terminal LgBiT-fused Bacillus subtilis RNA polymerase sigma factor SigA expressed in Escherichia coli BL21(DE3)pLysS preincubated for 10 mins followed by RNA polymerase sigma factor SigA addition and measured after 10 mins by nano-glo luciferase assay. The procedure, abridged:
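Split-luciferase complementation in PBS: N-SmBiT-CH (2.5 μM stock) mixed with compound at desired concentrations, 10 min at 37 °C. C-LgBiT-σA (2.5 μM stock) then added, another 10 min at 37 °C. Equal volume of Nano-Glo substrate added and luminescence read. No-drug control included. Run in triplicate with technical repeats.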

Four compounds from ChEMBL document CHEMBL4616723, “Discovery of Antibacterials That Inhibit Bacterial RNA Polymerase Interactions with Sigma Factors” (J Med Chem, 2020) can be followed below.

Structures are written as SMILES. pIC50: −log10 of the molar value. ≈ marks a conversion by molar mass, not a printed value.

As usually defined, the MIC is the least concentration at which growth counts as inhibited. For orientation: pIC50 means −log10 of the IC50, conventionally taken in molar units. One may read the Papp A→B as how fast a substance crosses the layer from the apical side. A word on the CC50: it is the concentration that lowers cell viability or growth by half.

As to `O=C(O)c1ccccc1C(=O)c1ccc(Sc2ccc(Cl)c(Cl)c2)c([N+](=O)[O-])c1`, in [1], the hemolysis was less than 10%. Moreover, the MIC is greater than 256 µg/mL in the data set on Escherichia coli; 16 µg/mL (≈ 35.7 µM) in data set [2]; 16 µg/mL (≈ 35.7 µM) with Streptococcus pyogenes; 32 µg/mL (≈ 71.4 µM) against Enterococcus faecalis; greater than 256 µg/mL against Pseudomonas aeruginosa; greater than 256 µg/mL against Staphylococcus aureus [5]. Further, the MIC in the data set on Acinetobacter baumannii was greater than 256 µg/mL; against Streptococcus pneumoniae, 8 µg/mL (≈ 17.8 µM); against Staphylococcus aureus [7], 16 µg/mL (≈ 35.7 µM); in data set [8], 32 µg/mL (≈ 71.4 µM); in the data set on Enterobacter cloacae, greater than 256 µg/mL; in the data set on Klebsiella pneumoniae, greater than 256 µg/mL. Besides, the MIC in the data set with Streptococcus agalactiae and against Staphylococcus aureus [9] was 16 µg/mL (≈ 35.7 µM) throughout. Besides, the pIC50 in data set [3] was 4.69. Further, in data set [4], the Papp A→B at 10 ug/ml amounted to 35 ×10⁻⁶ cm/s. Moreover, the CC50 is 63.8 µM with HepG2 and 76.7 µM in the data set on A549. For the same compound, the selectivity ratio in data set [6] stood at 7; in data set [10], 9.
In the case of `O=C(O)c1ccccc1NCc1ccc(Sc2ccc(Cl)c(Cl)c2)c([N+](=O)[O-])c1`, the hemolysis in [1] was less than 10%. Besides, the MIC against Escherichia coli was greater than 256 µg/mL; in [2] it was 4 µg/mL (≈ 8.9 µM); in the data set with Streptococcus pyogenes, 4 µg/mL (≈ 8.9 µM); with Enterococcus faecalis, 8 µg/mL (≈ 17.8 µM); in the data set on Pseudomonas aeruginosa, greater than 256 µg/mL; in the data set with Acinetobacter baumannii, greater than 256 µg/mL. The MIC was 4 µg/mL (≈ 8.9 µM) with Staphylococcus aureus [7]; 4 µg/mL (≈ 8.9 µM) in [8]; greater than 256 µg/mL with Enterobacter cloacae; greater than 256 µg/mL with Klebsiella pneumoniae; 4 µg/mL (≈ 8.9 µM) in the data set on Streptococcus agalactiae; 8 µg/mL (≈ 17.8 µM) in the data set on Staphylococcus aureus [9]. Besides, the Papp A→B at 10 ug/ml in [4] came out at 36.2 ×10⁻⁶ cm/s. Besides, the CC50 in the data set with HepG2 was 170 µM; with A549, 252 µM. Also, the selectivity ratio in data set [6] is 38; in data set [10] it was 57. The compound further gave a pIC50 in data set [11] of 4.94.
`O=C(O)c1ccc(Cl)c(NCc2ccc(Sc3ccc(Cl)c(Cl)c3)c([N+](=O)[O-])c2)c1`: the hemolysis in data set [1] is less than 10%. The MIC in the data set on Escherichia coli is greater than 256 µg/mL; in data set [2], 4 µg/mL (≈ 8.27 µM); against Streptococcus pyogenes it was 4 µg/mL (≈ 8.27 µM); against Enterococcus faecalis, 4 µg/mL (≈ 8.27 µM); against Pseudomonas aeruginosa, greater than 256 µg/mL; with Acinetobacter baumannii it was greater than 256 µg/mL. Moreover, the MIC is 8 µg/mL (≈ 16.5 µM) in the data set with Staphylococcus aureus [7]; 4 µg/mL (≈ 8.27 µM) in data set [8]; greater than 256 µg/mL with Enterobacter cloacae; greater than 256 µg/mL against Klebsiella pneumoniae; 4 µg/mL (≈ 8.27 µM) against Streptococcus agalactiae; 8 µg/mL (≈ 16.5 µM) with Staphylococcus aureus [9]. Also, the values for the CC50 with HepG2 and in the data set on A549 were 110 µM and 116 µM, respectively. Besides, the selectivity ratio in data set [6] came out at 27; in data set [10], 28. The compound also had a pIC50 in data set [11] of 4.82.
As to `Nc1cc(Cl)ccc1Sc1ccc(C(=O)c2ccccc2C(=O)O)cc1[N+](=O)[O-]`, the minimum inhibitory concentration (MIC) was greater than 256 µg/mL in the data set on Escherichia coli; greater than 256 µg/mL in the data set on Pseudomonas aeruginosa; greater than 256 µg/mL against Acinetobacter baumannii; 64 µg/mL (≈ 149 µM) in the data set on Streptococcus pneumoniae; greater than 256 µg/mL in the data set on Enterobacter cloacae; greater than 256 µg/mL against Klebsiella pneumoniae.
